Assay results from PubChem BioAssay.
The source made the active and inactive calls.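 The calls were made as follows, unless noted: active = NADPH fluorescence slope more negative than the mean of all samples by about 3 SD, 99.7% confidence; inactive = the rest.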

Assays:
[1] = inhibitors of TNFa-induced NFkB p65 translocation, primary screen, imaging, HUVEC, MLSMR starter and 10KST1 sets (AID 438;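 active = inhibition above 20% together with a positive visual image hit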;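 also: compound added about 3h40 before a 20 min TNFalpha stimulation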;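 as to inhibition: signal is the nuclear over cytoplasmic p65 intensity ratio per well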); conditions: HUVEC TNFa-induced p65 nuclear translocation; cell count: measured here: nuclei count (cytotoxicity indicator), at 2.08 µM; inhibition: at 2 µM, stronger effect = higher value, 0% TNFa-plus-vehicle, 100% no-TNFa wells
[2] = reduction of polyQ htt aggregates in cells – imaging, exon1htt(103Q)mCFP cells, high-content imaging, primary screen (AID 483;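 active = visual image review flags a hit and inhibition of aggregation exceeds 20%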;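 also: compound exposure lasted 3 days before fixation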;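 as to nuclei count: percent of the per-plate median nuclei count of sample wells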); conditions: exon1htt(103Q)mCFP cell line, aggregate imaging, at 2 µM; inhibition of aggregation: stronger effect = higher value; nuclei count: measured here: cell count, toxicity
[3] = endothelial E-selectin expression blockers – imaging, HUVEC, immunofluorescence, MLSMR starter and 10KST1 sets, primary screen (AID 487;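 active = visually confirmed hit in the image check and inhibition above 20%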;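 as to inhibition: signal is fraction of cell area covered by stained E-selectin grains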;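 as to nuclei count: 100% = median nuclei count of all wells on the same plate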); conditions: HUVEC TNFalpha-induced E-selectin immunofluorescence imaging, at 2 µM; inhibition: stronger effect = higher value; nuclei count: measured here: cell number, toxicity
[4] = molecular target: Voltage-gated potassium channel subunit beta-2 (Rattus norvegicus) (UniProt P62483); assay: inhibitors of rat Kvbeta2 reductase activity – biochemical, NADPH fluorescence, primary screen (AID 622;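 active = fluorescence slope higher than the sample average by over 3 SD, cut at about -0.22 in these data, passing the limit was not always enough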;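 also: slope of raw intensity against log time taken from 70 to 1610 s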); conditions: recombinant KvBeta, 4-cyanobenzaldehyde reduction, at 10 µM, stronger effect = higher value
[5] = molecular target: Voltage-gated potassium channel subunit beta-2 (Rattus norvegicus) (UniProt P62483); assay: enhancers of rat Kvbeta2 NADPH turnover – biochemical, NADPH fluorescence, primary screen (AID 623); conditions: Recombinant KvBeta, NADPH fluorescence decrease slope, 10 min; at 10 µM; stronger effect = lower value;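 also: fluorescence intensity change per second fitted from 20 to 320 s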
[6] = molecular target: Muscarinic acetylcholine receptor M4 (Homo sapiens) (UniProt P08173); assay: M4-linked GIRK flux change, two-sided – cell-based, HEK293 M4/GIRK, thallium flux, BTC-AM, M4 allosteric agonist project, primary screen (AID 625;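 active = fluorescence slope after compound addition differing from the mean of all tested samples at 99.7% confidence, mostly higher but some lower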;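 also: thallium influx through GIRK channels coupled to M4 in HEK293 cells with BTC-AM dye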); conditions: at 10 µM, actives lie on both sides
How it was run: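 Assay system: HEK293 cells with M4 receptor and GIRK channels / Controls: carbachol and DMSO controls / Schedule: 1 h dye loading, 2 min kinetic read / Technique: kinetic fluorescence with BTC-AM dye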

[7] = blockers of RIG-like receptor reporter activation – cell-based, Sendai virus stimulus, luciferase, 10K MLSCN set, TLR/RLR signaling modifier project, primary screen (AID 602276;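 active = inhibition at or above 50% at 10 µM; inactive = inhibition below 50%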;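 also: firefly luciferase from ISG56 promoter only with Renilla not read in this screen; 0% = Sendai virus plus DMSO and 100% = medium plus DMSO without virus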); conditions: HEK293 RL24 IRF3 luciferase reporter, at 10 µM, stronger effect = higher value
[8] = TLR3 IRF3 reporter activation blockers – cell-based, poly I:C stimulus, luciferase, 10K MLSCN set, primary screen (AID 602277;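 active = inhibition of the reporter signal at or above 50%; inactive = inhibition below 50%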); conditions: HEK293-TLR3 RL24 IRF3 luciferase reporter, at 10 µM, stronger effect = higher value

Chain of Muscarinic acetylcholine receptor M4 (Homo sapiens) (P08173 whole entry, looked up): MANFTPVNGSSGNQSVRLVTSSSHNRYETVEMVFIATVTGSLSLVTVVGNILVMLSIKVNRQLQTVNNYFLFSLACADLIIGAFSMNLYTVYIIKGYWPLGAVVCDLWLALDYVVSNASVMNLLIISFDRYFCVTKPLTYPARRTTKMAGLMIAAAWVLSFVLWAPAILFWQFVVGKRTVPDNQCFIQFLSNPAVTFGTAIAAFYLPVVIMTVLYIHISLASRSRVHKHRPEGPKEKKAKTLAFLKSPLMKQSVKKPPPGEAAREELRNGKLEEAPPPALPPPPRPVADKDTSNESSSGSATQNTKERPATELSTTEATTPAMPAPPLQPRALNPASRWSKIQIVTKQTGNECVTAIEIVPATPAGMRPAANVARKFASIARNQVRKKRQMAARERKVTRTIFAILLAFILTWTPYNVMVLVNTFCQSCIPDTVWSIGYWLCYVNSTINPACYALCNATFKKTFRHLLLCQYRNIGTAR
Chain of Voltage-gated potassium channel subunit beta-2 (Rattus norvegicus) (P62483 whole entry, looked up): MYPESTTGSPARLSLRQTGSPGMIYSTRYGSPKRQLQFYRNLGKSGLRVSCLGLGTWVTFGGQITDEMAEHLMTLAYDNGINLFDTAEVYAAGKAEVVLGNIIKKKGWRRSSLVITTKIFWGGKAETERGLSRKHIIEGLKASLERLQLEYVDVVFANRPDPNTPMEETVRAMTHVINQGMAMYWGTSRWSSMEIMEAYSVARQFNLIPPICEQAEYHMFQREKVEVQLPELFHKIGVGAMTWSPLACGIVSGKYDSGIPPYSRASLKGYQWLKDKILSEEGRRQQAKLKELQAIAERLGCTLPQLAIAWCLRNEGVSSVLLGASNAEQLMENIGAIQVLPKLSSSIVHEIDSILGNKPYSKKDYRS

Row | Compound | cell count [1] | inhibition [1] | inhibition of aggregation [2] | nuclei count [2] | inhibition [3] | nuclei count [3] | fluorescence slope [4] | NADPH fluorescence slope [5] | fluorescence slope [6] | inhibition [7] | inhibition [8]
1 | O=C(CN1CCN(C(=O)c2ccccc2)CC1)Nc1ncc(Br)cc1Br | 622 | 7.6% (inactive) | -6.8% (inactive) | 95.9% | 2.6% (inactive) | 99.9% | -0.45 (inactive) | 3.1e-05 (inactive) | 0.00598 (inactive) | -7.57% (inactive) | 5.71% (inactive)
2 | c1csc(-c2nc3nc4ccccc4nc3n2Cc2ccc3c(c2)OCO3)c1 | 837 | 1.7% (inactive) | -18.6% (inactive) | 114% | -9.5% (inactive) | 108% | -0.405 (inactive) | -4.1e-05 (inactive) | 0.00582 (inactive) | -28.9% (inactive) | -79.4% (inactive)
3 | Cc1ccc(S(=O)(=O)NC(C(=O)OCC(=O)NC2CCS(=O)(=O)C2)C(C)C)cc1 (stereo not drawn) | 654 | -10.1% (inactive) | 9.6% (inactive) | 93.4% | -40.2% (inactive) | 109% | -0.578 (inactive) | 9.1e-06 (inactive) | 0.0094 (inactive) | -14% (inactive) | 18.4% (inactive)
4 | Cn1c(=O)c2c(nc(N3CCCCC3)n2CCSc2nc3ccccc3o2)n(C)c1=O | 248 | -3.6% (inactive) | 2.8% (inactive) | 71.3% | 28.4% (inactive) | 94.2% | -0.451 (inactive) | 4.5e-05 (inactive) | 0.00597 (inactive) | -13.5% (inactive) | -11.3% (inactive)
5 | CSC(=O)CC(=O)NC(=O)c1ccccc1 | 373 | 0% (inactive) | -2.5% (inactive) | 90% | -76.9% (inactive) | 159% | -0.605 (inactive) | 1.1e-06 (inactive) | 0.00374 (inactive) | 7.05% (inactive) | 5.94% (inactive)
6 | Clc1cccc(-c2nn3c(Cn4cnc5ccccc54)nnc3s2)c1 | 581 | 4.7% (inactive) | -6.1% (inactive) | 113% | -92.1% (inactive) | 130% | -0.432 (inactive) | -0.000274 (inactive) | 0.00396 (inactive) | 18.7% (inactive) | 21.6% (inactive)
7 | O=C(OCCCN1C(=O)c2ccccc2C1=O)c1ccco1 | 643 | -2.2% (inactive) | 17.8% (inactive) | 96.8% | 33.4% (inactive) | 98.5% | -0.482 (inactive) | 4.2e-05 (inactive) | 0.00571 (inactive) | -6.62% (inactive) | -11.6% (inactive)
8 | CCOC(=O)c1ccc(NC(=O)NC(C)C2CCCO2)cc1 (stereo not drawn) | 352 | -12.3% (inactive) | -23.9% (inactive) | 101% | -94.9% (inactive) | 86.6% | -0.462 (inactive) | 2e-05 (inactive) | 0.00652 (inactive) | -13% (inactive) | 98.6% (active)
9 | CCn1c(NCc2ccc(N(C)C)cc2)nc2ccccc21 | 627 | 12.5% (inactive) | -2.9% (inactive) | 96.5% | -34.6% (inactive) | 116% | -0.31 (inactive) | -2.4e-05 (inactive) | 0.00632 (inactive) | -9.27% (inactive) | -36.5% (inactive)
10 | COc1ccc(-c2coc3c(CN4CCCCC4)c(O)c(CN4CCCCC4)c(O)c3c2=O)cc1 | 367 | -17% (inactive) | 8.6% (inactive) | 85.4% | -63.6% (inactive) | 103% | -0.566 (inactive) | -2.2e-05 (inactive) | 0.00504 (inactive) | 5.54% (inactive) | 32.3% (inactive)
11 | CN(c1cccc(NC(=O)COc2ccccc2)c1)S(C)(=O)=O | 226 | 7.2% (inactive) | 21.6% (inactive) | 91.6% | -143% (inactive) | 111% | -0.49 (inactive) | 6.4e-05 (inactive) | 0.00411 (inactive) | -58.9% (inactive) | -120% (inactive)
12 | O=C(NCc1ccco1)C1Cc2ccccc2CN1S(=O)(=O)c1ccccc1F (stereo not drawn) | 654 | 7.7% (inactive) | 26.2% (inactive) | 95.5% | -30% (inactive) | 98.1% | -0.591 (inactive) | -1.7e-05 (inactive) | 0.0061 (inactive) | 6.51% (inactive) | -0.697% (inactive)
13 | Nn1c(CSc2nc3ccccc3o2)nnc1CSc1nc2ccccc2o1 | 449 | -13.4% (inactive) | 24.5% (inactive) | 85.3% | 29.7% (inactive) | 86% | -0.408 (inactive) | 5.7e-05 (inactive) | 0.00537 (inactive) | 9.57% (inactive) | 17% (inactive)
14 | Cc1nc2ccc(S(=O)(=O)NCC(=O)O)cc2s1 | 423 | 5.2% (inactive) | -3% (inactive) | 110% | -56.1% (inactive) | 118% | -0.45 (inactive) | 4.8e-05 (inactive) | 0.00579 (inactive) | -1.77% (inactive) | 13% (inactive)
15 | CCOC(=O)c1sc2nc3c(cc2c1N)COC(C)(C)C3 | 746 | -5.9% (inactive) | 0.2% (inactive) | 105% | 8.8% (inactive) | 105% | -0.432 (inactive) | -5.4e-06 (inactive) | 0.0043 (inactive) | -38.4% (inactive) | -104% (inactive)
16 | O=C(Nc1ccc(CN2CCCCC2)cc1)c1ccc2c(c1)OCO2 | 438 | -12.8% (inactive) | 15.1% (inactive) | 102% | -0.6% (inactive) | 73.6% | -0.473 (inactive) | -1.5e-05 (inactive) | 0.00547 (inactive) | -5.51% (inactive) | -5.01% (inactive)
17 | O=C1CSC(c2cccc(F)c2)N1c1ccccc1F (stereo not drawn) | 650 | -15.7% (inactive) | 36.5% (inactive) | 118% | -120% (inactive) | 100% | -0.614 (inactive) | 6.1e-06 (inactive) | 0.00376 (inactive) | 15% (inactive) | 18.1% (inactive)
18 | O=C(COc1ccc2c(c1)OCO2)NC12CC3CC(CC(C3)C1)C2 | 337 | -3.7% (inactive) | 1.3% (inactive) | 91.5% | -142% (inactive) | 99.1% | -0.411 (inactive) | -4.1e-05 (inactive) | 0.00898 (inactive) | -38.5% (inactive) | -35.6% (inactive)
19 | CN(C(=O)COC(=O)C1CCN(S(=O)(=O)c2cccs2)CC1)C1CCS(=O)(=O)C1 (stereo not drawn) | 385 | -2.7% (inactive) | 6% (inactive) | 51.8% | -190% (inactive) | 120% | -0.571 (inactive) | -4.2e-05 (inactive) | 0.00447 (inactive) | -5.26% (inactive) | 1.49% (inactive)
20 | COc1ccc(OC)c(C2=NOC(C(=O)NCCN3CCOCC3)C2)c1 (stereo not drawn) | 715 | -22.4% (inactive) | 12.9% (inactive) | 96% | -20.4% (inactive) | 85.7% | -0.62 (inactive) | 3.7e-06 (inactive) | 0.00547 (inactive) | 17.7% (inactive) | 25% (inactive)
21 | C/C(N)=C(\C#N)C(=O)NCCc1ccccn1 | 326 | -1.7% (inactive) | -11.6% (inactive) | 106% | -26.9% (inactive) | 102% | -0.613 (inactive) | 2e-05 (inactive) | 0.00369 (inactive) | 7.83% (inactive) | 13.8% (inactive)
22 | c1ccc2c(c1)Cn1c-2nc2ccccc21 | 700 | -28.4% (inactive) | 5.7% (inactive) | 80.7% | -26.5% (inactive) | 114% | -0.349 (inactive) | -6.3e-05 (inactive) | 0.00562 (inactive) | -36.1% (inactive) | -131% (inactive)
23 | CC1Cc2cc(/C(O)=C3/C(=O)C(=O)N(CCN4CCOCC4)C3c3cccc(O)c3)ccc2O1 (stereo not drawn) | 576 | -2.7% (inactive) | -17.8% (inactive) | 105% | -18.4% (inactive) | 94.9% | -0.573 (inactive) | -8.9e-05 (inactive) | 0.00539 (inactive) | -19.1% (inactive) | -6.57% (inactive)
24 | CC(C)(C)NC(=O)Nc1ccccc1C(N)=O | 657 | 1.6% (inactive) | -14.8% (inactive) | 108% | -34.5% (inactive) | 107% | -0.539 (inactive) | -8e-06 (inactive) | 0.0058 (inactive) | 3.23% (inactive) | -20.8% (inactive)
25 | CCOC(=O)c1nnn(CC(=O)Nc2cccc(OC)c2)c1C(=O)OCC | 395 | 8% (inactive) | 20.4% (inactive) | 89% | -10.7% (inactive) | 106% | -0.416 (inactive) | -3.9e-05 (inactive) | 0.00731 (inactive) | 9.94% (inactive) | 14.1% (inactive)
26 | CCOc1cc(C2c3c(n[nH]c3C)C(=O)N2c2ccc(Br)cc2)ccc1O (stereo not drawn) | 572 | -2.3% (inactive) | 7.8% (inactive) | 109% | -89.9% (inactive) | 110% | -0.373 (inactive) | -8.6e-06 (inactive) | 0.00604 (inactive) | 30.1% (inactive) | 30% (inactive)
27 | Cc1cc(NC(=O)CSc2ccc3nnc(-c4cccc(F)c4)n3n2)no1 | 619 | -13.6% (inactive) | 10.1% (inactive) | 125% | -55.4% (inactive) | 107% | -0.266 (inactive) | 1e-08 (inactive) | 0.00544 (inactive) | -1.23% (inactive) | -7.4% (inactive)
28 | COc1ccc(C(=O)N(Cc2ccco2)C(C(=O)NC2CCCC2)c2ccc(O)cc2)cc1OC (stereo not drawn) | 653 | -2.4% (inactive) | -3.3% (inactive) | 104% | 14.6% (inactive) | 103% | -0.54 (inactive) | -4.9e-05 (inactive) | 0.00452 (inactive) | 10.7% (inactive) | 12.6% (inactive)
